Square brackets hold non-standard residues; d marks the D form. Peptide text beside a SMILES is read from it. * marks the point of attachment. F2Pmp = N[C@@H](Cc1ccc(C(F)(F)P(=O)(O)O)cc1)C(=O)O; Fmoc = O=C(OCC1c2ccccc2-c2ccccc21)*; OBn = c1ccc(CO*)cc1
Assays:
[1] = target: T1, Tyrosine-protein phosphatase non-receptor type 1 (Homo sapiens, UniProt P18031); assay: Inhibition of human Protein-tyrosine phosphatase 1B expressed in Escherichia coli BL21 (DE3) cells
T1 sequence (P18031 whole entry): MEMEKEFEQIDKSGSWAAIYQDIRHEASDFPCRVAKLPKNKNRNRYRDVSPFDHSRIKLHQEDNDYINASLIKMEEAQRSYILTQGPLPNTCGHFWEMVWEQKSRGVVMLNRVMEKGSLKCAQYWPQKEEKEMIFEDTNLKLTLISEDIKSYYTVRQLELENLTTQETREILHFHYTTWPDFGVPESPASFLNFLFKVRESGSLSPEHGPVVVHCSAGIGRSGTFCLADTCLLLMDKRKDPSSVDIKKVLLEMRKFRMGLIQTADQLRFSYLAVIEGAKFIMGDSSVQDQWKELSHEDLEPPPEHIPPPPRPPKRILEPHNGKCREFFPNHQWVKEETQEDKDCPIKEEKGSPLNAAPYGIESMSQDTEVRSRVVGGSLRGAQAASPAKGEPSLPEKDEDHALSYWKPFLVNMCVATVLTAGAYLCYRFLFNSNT
How it was run: (§1)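 Recombinant enzymes made in E. coli BL21(DE3) and purified as published previously. Assay run at 30 °C, pH 7.0, in 50 mM 3,3-dimethylglutarate, 1 mM EDTA, ionic strength brought to 150 mM with NaCl. Substrate pNPP fixed at each enzyme's Km. Enzyme added to start, NaOH quench, A405 read. Six to eight inhibitor concentrations used. IC50 obtained by fitting relative activity to a four-parameter slope-factor equation.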

[2] = target: Secreted effector protein (Yersinia pestis, UniProt O68720); assay: Inhibition of Tyrosine phosphatase from Yersinia pestis expressed in Escherichia coli BL21 (DE3) cells; how it was run: as §1
[3] = target: T1, Tyrosine-protein phosphatase non-receptor type 1; assay: Inhibitory potency against human Protein-tyrosine phosphatase 1B expressed in Escherichia coli BL21 (DE3) cells; how it was run: as §1

Chain of Secreted effector protein (O68720 whole entry): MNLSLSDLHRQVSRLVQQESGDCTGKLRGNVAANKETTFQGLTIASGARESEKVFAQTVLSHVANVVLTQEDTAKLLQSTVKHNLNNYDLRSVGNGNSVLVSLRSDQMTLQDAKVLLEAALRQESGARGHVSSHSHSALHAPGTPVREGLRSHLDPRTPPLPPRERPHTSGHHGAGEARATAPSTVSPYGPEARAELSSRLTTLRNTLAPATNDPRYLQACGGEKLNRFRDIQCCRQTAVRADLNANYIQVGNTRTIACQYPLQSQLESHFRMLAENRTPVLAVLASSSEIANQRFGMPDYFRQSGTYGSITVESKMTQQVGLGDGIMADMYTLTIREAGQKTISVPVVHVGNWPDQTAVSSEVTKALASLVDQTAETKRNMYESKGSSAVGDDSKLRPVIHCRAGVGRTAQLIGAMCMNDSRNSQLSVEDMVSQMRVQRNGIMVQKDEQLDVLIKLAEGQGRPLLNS

## CC(C)C[C@H](NC(=O)[C@H](Cc1ccc(OC(F)(C(=O)O)C(=O)O)cc1)NC(=O)[C@H](CCC(=O)OCc1ccccc1)NC(=O)OCC1c2ccccc2-c2ccccc21)C(N)=O
[1]
  IC50: 1.5 µM
[2]
  IC50: 2.9 µM

## CC(C)C[C@H](NC(=O)[C@H](Cc1ccc(CC(=O)O)c(C(=O)O)c1)NC(=O)[C@H](CCC(=O)O)NC(=O)OCC1c2ccccc2-c2ccccc21)C(N)=O
[1]
  IC50: 0.7 µM
[2]
  IC50: > 800 µM

## CC(C)C[C@H](NC(=O)[C@H](Cc1ccc(C(F)(F)C(=O)O)cc1)NC(=O)[C@H](CCC(=O)O)NC(=O)OCC1c2ccccc2-c2ccccc21)C(N)=O
[1]
  IC50: 1.4 µM
[2]
  IC50: > 800 µM

## CC(C)C[C@H](NC(=O)[C@H](Cc1ccc(CC(=O)O)c(O)c1)NC(=O)[C@H](CCC(=O)O)NC(=O)OCC1c2ccccc2-c2ccccc21)C(N)=O
[1]
  IC50: 4 µM
[2]
  IC50: > 800 µM

## CC(C)C[C@H](NC(=O)[C@H](Cc1ccc(C(F)(C(=O)O)C(=O)O)cc1)NC(=O)[C@H](CCC(=O)OCc1ccccc1)NC(=O)OCC1c2ccccc2-c2ccccc21)C(N)=O
[1]
  IC50: 3.1 µM
[2]
  IC50: 3.1 µM

## CC(C)C[C@H](NC(=O)[C@H](Cc1ccc(OC(C(=O)O)C(=O)O)cc1)NC(=O)[C@H](CCC(=O)O)NC(=O)OCC1c2ccccc2-c2ccccc21)C(N)=O
[3]
  Ki: 29 µM
[2]
  IC50: > 800 µM

## CC(C)C[C@H](NC(=O)[C@H](Cc1ccc(OCC(=O)O)c(C(=O)O)c1)NC(=O)[C@H](CCC(=O)OCc1ccccc1)NC(=O)OCC1c2ccccc2-c2ccccc21)C(N)=O
[1]
  IC50: 8.3 µM
[2]
  IC50: 10.5 µM

## CC(C)C[C@H](NC(=O)[C@H](Cc1ccc(OCC(=O)O)c(C(=O)O)c1)NC(=O)[C@H](CCC(=O)O)NC(=O)OCC1c2ccccc2-c2ccccc21)C(N)=O
[1]
  IC50: 54.7 µM
[2]
  IC50: > 100 µM

## CC(C)C[C@H](NC(=O)[C@H](Cc1ccc(C(C(=O)O)C(=O)O)cc1)NC(=O)[C@H](CCC(=O)O)NC(=O)OCC1c2ccccc2-c2ccccc21)C(N)=O
[1]
  IC50: 0.8 µM
[2]
  IC50: > 800 µM

## CC(C)C[C@H](NC(=O)[C@H](Cc1ccc(C(F)(C(=O)O)C(=O)O)cc1)NC(=O)[C@H](CCC(=O)O)NC(=O)OCC1c2ccccc2-c2ccccc21)C(N)=O
[1]
  IC50: 0.7 µM
[2]
  IC50: > 800 µM

## CC(C)C[C@H](NC(=O)[C@H](Cc1ccc(OCC(=O)O)cc1)NC(=O)[C@H](CCC(=O)OCc1ccccc1)NC(=O)OCCc1ccccc1)C(N)=O
[1]
  IC50: 58.2 µM
[2]
  IC50: 8 µM

## CC(C)C[C@H](NC(=O)[C@H](Cc1ccc(OC(C(=O)O)C(=O)O)cc1)NC(=O)[C@H](CCC(=O)OCc1ccccc1)NC(=O)OCC1c2ccccc2-c2ccccc21)C(N)=O
[1]
  IC50: 116 µM
[2]
  IC50: 82 µM

## CC(C)C[C@H](NC(=O)[C@H](Cc1ccc(CC(=O)O)c(C(=O)O)c1)NC(=O)[C@H](CCC(=O)OCc1ccccc1)NC(=O)OCC1c2ccccc2-c2ccccc21)C(N)=O
[1]
  IC50: 44 µM
[2]
  IC50: 142 µM

## CC(C)C[C@H](NC(=O)[C@H](Cc1ccc(C(F)(F)P(=O)(O)O)cc1)NC(=O)[C@H](CCC(=O)OCc1ccccc1)NC(=O)OCC1c2ccccc2-c2ccccc21)C(N)=O (Fmoc-Glu(OBn)-[F2Pmp]-Leu-NH2)
[1]
  IC50: 1.41 µM
[2]
  IC50: 5.2 µM
